Test results reported in ChEMBL document CHEMBL5108089, “Structure-based discovery of potent inhibitors of Axl: design, synthesis, and biological evaluation” (RSC Med Chem, 2022).
Activity calls are given as the source filed them. No cut-off for these calls is given here.

What was measured:
[1] = target: T1, Tyrosine-protein kinase receptor UFO (Homo sapiens, UniProt P30530); experiment: Inhibition of human Axl using KKSRGDYMTMQIG as substrate incubated for 40 mins in the presence of [gamma33P]ATP by scintillation counting analysis
T1 sequence (P30530 whole entry): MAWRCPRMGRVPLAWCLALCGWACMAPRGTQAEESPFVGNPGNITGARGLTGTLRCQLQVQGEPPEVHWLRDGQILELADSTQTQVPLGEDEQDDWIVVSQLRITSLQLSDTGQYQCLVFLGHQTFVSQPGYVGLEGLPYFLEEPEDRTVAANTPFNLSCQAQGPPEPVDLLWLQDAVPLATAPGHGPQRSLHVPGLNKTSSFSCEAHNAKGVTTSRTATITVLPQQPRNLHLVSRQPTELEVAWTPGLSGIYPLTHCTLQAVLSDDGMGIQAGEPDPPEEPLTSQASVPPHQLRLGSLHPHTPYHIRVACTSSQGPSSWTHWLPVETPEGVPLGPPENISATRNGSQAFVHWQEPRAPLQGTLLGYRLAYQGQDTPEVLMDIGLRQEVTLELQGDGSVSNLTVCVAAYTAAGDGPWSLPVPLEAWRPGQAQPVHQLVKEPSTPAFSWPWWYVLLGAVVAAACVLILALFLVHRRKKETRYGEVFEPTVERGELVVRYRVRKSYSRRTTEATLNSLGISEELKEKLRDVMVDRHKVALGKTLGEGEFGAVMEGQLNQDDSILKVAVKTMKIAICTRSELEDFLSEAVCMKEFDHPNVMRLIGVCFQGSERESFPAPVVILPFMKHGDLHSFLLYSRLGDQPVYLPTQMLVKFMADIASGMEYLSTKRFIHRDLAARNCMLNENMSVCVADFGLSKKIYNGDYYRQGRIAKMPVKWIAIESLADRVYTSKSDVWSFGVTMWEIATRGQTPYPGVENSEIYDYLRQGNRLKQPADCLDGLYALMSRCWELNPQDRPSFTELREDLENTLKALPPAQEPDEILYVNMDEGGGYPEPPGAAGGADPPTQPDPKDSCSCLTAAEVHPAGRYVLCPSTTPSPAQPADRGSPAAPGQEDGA

[2] = Intrinsic clearance in human; type: ADME
[3] = Half-life in Sprague-Dawley rat at 5 mg/kg, po measured upto 24 hrs by LC-MS/MS analysis; type: ADME, organism-based; details: in vivo
[4] = Oral bioavailability in Sprague-Dawley rat at 5 mg/kg measured upto 24 hrs by LC-MS/MS analysis; type: ADME, organism-based; details: in vivo
NCI-H226 = experiment: Antiproliferative activity against human NCI-H226 cells assessed as inhibition of cell growth incubated for 72 hrs by CCK-8 assay; type: functional
Calu-3 = experiment: Antiproliferative activity against human Calu-3 cells assessed as inhibition of cell growth incubated for 72 hrs by CCK-8 assay; type: functional
Method in brief: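 Plated at 10000 cells/well. Dose series topped at 10 uM for test compound and at 1 uM for the staurosporine reference. Read-outs were CC50 and maximum % inhibition.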

EVSA-T = experiment: Antiproliferative activity against human EVSA-T cells assessed as inhibition of cell growth incubated for 72 hrs by CCK-8 assay; type: functional
[5] = Antiproliferative activity against human T.Tn cells assessed as inhibition of cell growth incubated for 72 hrs by CCK-8 assay; type: functional
MGC-803 = experiment: Antiproliferative activity against human MGC-803 cells assessed as inhibition of cell growth incubated for 72 hrs by CCK-8 assay; type: functional
SNU-16 = experiment: Antiproliferative activity against human SNU-16 cells assessed as inhibition of cell growth incubated for 72 hrs by CCK-8 assay; type: functional
Method in brief: (§1)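 8000 cells/well. Test compound was serially diluted from a 10 uM top concentration and staurosporine from 1 uM. CC50 and maximum % inhibition are reported.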

HeLa = experiment: Antiproliferative activity against human HeLa cells assessed as inhibition of cell growth incubated for 72 hrs by CCK-8 assay; type: functional
COLO 205 = experiment: Antiproliferative activity against human COLO 205 cells assessed as inhibition of cell growth incubated for 72 hrs by CCK-8 assay; type: functional
SUD4 = experiment: Antiproliferative activity against human SU-DHL-4 cells assessed as inhibition of cell growth incubated for 72 hrs by CCK-8 assay; type: functional; method in brief: as §1
RS4-11 = experiment: Antiproliferative activity against human RS4-11 cells assessed as inhibition of cell growth incubated for 72 hrs by CCK-8 assay; type: functional; method in brief: as §1
MV4-11 = experiment: Antiproliferative activity against human MV4-11 cells assessed as inhibition of cell growth incubated for 72 hrs by CCK-8 assay; type: functional; method in brief: as §1
[6] = target: Tyrosine-protein kinase receptor UFO (Homo sapiens) (UniProt P30530); experiment: Inhibition of Axl (unknown origin) a 1 uM relative to control
Method in brief: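 Ran 40 min at room temperature, stopped with 0.5% phosphoric acid, then filter-bound, washed and scintillation-counted. Inhibition was calculated as 100 − activity (%), given as mean ±SD.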

[7] = target: Tyrosine-protein kinase Mer (Homo sapiens) (UniProt Q12866); experiment: Inhibition of Mer (unknown origin) at 1 uM
Sequence of Tyrosine-protein kinase Mer (Homo sapiens) (Q12866 whole entry): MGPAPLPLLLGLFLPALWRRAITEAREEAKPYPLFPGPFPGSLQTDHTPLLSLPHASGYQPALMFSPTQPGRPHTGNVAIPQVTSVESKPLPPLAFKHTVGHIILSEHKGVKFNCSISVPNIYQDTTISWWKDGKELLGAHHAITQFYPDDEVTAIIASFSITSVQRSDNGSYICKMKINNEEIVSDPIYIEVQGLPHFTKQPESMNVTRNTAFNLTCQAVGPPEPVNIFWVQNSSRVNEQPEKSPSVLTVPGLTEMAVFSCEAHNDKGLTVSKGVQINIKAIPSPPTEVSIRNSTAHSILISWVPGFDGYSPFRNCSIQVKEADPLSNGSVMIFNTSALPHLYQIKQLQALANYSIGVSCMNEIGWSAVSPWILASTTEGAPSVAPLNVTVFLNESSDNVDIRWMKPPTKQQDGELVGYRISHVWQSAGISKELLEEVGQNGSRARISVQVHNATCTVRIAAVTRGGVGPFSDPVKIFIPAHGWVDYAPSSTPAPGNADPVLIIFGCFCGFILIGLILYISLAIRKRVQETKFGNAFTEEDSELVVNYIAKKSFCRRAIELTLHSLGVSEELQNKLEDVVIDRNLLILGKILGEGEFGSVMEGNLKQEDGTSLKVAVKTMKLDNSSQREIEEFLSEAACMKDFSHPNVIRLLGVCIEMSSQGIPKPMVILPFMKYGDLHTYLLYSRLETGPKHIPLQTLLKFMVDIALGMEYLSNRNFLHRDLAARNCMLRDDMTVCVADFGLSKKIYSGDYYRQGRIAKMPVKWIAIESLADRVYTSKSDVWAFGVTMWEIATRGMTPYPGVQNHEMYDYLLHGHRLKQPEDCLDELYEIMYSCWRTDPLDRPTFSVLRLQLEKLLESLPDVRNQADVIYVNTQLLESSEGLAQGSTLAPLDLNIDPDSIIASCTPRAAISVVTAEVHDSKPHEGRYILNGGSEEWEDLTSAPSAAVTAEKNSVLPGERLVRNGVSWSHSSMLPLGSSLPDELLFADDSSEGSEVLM

[8] = target: Proto-oncogene tyrosine-protein kinase receptor Ret (Homo sapiens) (UniProt P07949); experiment: Inhibition of Ret (unknown origin) at 1 uM relative to control
Sequence of Proto-oncogene tyrosine-protein kinase receptor Ret (Homo sapiens) (P07949 whole entry): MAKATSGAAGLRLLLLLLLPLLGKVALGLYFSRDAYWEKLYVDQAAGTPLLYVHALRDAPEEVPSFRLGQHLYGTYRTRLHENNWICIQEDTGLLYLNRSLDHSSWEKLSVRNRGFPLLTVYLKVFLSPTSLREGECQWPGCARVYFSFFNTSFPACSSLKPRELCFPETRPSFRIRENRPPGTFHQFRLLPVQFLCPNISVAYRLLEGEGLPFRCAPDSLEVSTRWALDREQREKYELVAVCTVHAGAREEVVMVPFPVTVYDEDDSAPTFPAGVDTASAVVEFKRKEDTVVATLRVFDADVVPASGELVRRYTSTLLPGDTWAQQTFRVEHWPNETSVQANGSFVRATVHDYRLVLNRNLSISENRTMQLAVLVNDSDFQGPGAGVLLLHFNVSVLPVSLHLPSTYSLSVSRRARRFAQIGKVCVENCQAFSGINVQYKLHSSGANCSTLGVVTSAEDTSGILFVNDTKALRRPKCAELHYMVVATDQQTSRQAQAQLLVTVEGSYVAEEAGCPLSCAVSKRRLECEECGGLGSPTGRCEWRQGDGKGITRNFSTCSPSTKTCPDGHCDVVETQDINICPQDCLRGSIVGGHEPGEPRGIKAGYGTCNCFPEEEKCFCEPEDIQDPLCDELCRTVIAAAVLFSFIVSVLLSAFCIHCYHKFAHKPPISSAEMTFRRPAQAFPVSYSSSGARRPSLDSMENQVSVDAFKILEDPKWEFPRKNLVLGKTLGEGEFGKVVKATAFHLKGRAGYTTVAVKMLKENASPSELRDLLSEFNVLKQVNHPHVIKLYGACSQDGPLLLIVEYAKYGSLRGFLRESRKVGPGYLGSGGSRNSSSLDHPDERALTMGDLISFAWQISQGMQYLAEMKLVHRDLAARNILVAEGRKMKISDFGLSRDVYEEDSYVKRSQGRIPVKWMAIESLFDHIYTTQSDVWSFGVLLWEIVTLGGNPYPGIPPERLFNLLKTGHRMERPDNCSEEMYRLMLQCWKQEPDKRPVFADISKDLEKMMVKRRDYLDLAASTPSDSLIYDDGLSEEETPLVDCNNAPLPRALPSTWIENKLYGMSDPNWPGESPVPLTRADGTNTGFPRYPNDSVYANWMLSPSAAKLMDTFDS

[9] = target: Tyrosine-protein kinase TXK (Homo sapiens) (UniProt P42681); experiment: Inhibition of Txk (unknown origin) at 1 uM relative to control
Sequence of Tyrosine-protein kinase TXK (Homo sapiens) (P42681 whole entry): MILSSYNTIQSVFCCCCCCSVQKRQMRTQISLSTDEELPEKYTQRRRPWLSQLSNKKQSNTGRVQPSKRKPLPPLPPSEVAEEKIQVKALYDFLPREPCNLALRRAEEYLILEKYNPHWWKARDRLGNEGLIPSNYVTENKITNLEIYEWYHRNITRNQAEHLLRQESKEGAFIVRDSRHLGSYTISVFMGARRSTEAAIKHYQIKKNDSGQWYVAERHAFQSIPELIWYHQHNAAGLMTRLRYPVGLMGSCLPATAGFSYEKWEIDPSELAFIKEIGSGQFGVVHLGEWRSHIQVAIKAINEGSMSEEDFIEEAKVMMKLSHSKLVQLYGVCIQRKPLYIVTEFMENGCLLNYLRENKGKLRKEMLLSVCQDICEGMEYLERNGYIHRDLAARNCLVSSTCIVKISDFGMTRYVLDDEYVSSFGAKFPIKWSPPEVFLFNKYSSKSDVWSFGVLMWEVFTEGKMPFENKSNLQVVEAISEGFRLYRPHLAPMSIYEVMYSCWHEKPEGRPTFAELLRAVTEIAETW

**Q.** For CC(C)n1cnc(-c2ccccc2Nc2nc(Nc3ccc(N(C)C4CCN(C)CC4)cc3)ncc2Cl)n1, which IC50 [1] is on record?
**A.** 5 nM

**Q.** And the CLint scaled [2]?
**A.** 12 mL/min/kg

**Q.** And the half-life [3]?
**A.** 6.45 h

**Q.** And the bioavailability [4]?
**A.** 56.1%

**Q.** What about the CC50 (NCI-H226) of the same compound?
**A.** 1240 nM

**Q.** And the CC50 (Calu-3)?
**A.** 107 nM

**Q.** What about the CC50 (EVSA-T) of the same compound?
**A.** 1150 nM

**Q.** What about the CC50 [5] of the same compound?
**A.** 119 nM

**Q.** And the CC50 (MGC-803)?
**A.** 103 nM

**Q.** What about the CC50 (SNU-16) of the same compound?
**A.** 149 nM

**Q.** And the CC50 (HeLa)?
**A.** 199 nM

**Q.** And the CC50 (COLO 205)?
**A.** 350 nM

**Q.** And the CC50 (SUD4)?
**A.** 35.9 nM

**Q.** What about the CC50 (RS4-11) of the same compound?
**A.** 138 nM

**Q.** And the CC50 (MV4-11)?
**A.** 66 nM

**Q.** What about the inhibition [6] of the same compound?
**A.** 90%

**Q.** And the inhibition [7]?
**A.** Active

**Q.** What about the inhibition [8] of the same compound?
**A.** 70%

**Q.** What about the inhibition [9] of the same compound?
**A.** 70%
